Consider 17 molecules from ChEMBL document CHEMBL1147985, “Novel benzodifuran analogs as potent 5-HT2A receptor agonists with ocular hypotensive activity” (Bioorg Med Chem Lett, 2007).

Assay [1] deals with T1, 5-hydroxytryptamine receptor 2A (Rattus norvegicus, UniProt P14842). The assay can be described thus: Displacement of [125I]DOI from 5HT2A receptor in rat cerebral cortex. In kind it is tissue-based. The gist of the method: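 Competition binding against the agonist radioligand [125I]DOI at rat brain (cerebral cortex) 5-HT2A receptors. Values are means of at least three experiments.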
T1 sequence (P14842 whole entry): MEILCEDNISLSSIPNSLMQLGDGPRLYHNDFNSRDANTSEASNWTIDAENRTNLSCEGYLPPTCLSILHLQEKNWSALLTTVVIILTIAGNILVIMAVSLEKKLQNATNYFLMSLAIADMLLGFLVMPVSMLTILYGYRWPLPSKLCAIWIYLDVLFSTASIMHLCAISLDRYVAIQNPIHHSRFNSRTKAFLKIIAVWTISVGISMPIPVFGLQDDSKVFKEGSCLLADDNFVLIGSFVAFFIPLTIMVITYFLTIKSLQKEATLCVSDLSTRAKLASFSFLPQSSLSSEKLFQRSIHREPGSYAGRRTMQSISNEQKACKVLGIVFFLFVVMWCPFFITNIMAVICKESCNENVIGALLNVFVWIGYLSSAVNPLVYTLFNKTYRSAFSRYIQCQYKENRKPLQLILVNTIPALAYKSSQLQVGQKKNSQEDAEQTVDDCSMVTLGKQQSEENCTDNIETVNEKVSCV

For assay [2], the target named is 5-hydroxytryptamine receptor 2A (Rattus norvegicus) (UniProt P14842). The assay can be described thus: (§1) Agonist activity at 5HT2A receptor in rat A7r5 cells assessed as intracellular calcium mobilization relative to 5HT. In kind it is functional, cell-based. The method, boiled down: (§2)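 Native 5-HT2 receptors in rat vascular smooth muscle A7r5 cells; receptor-mediated intracellular Ca2+ mobilization read on FLIPR. Emax expressed relative to the 5-HT response. Values are means of at least three experiments.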
5-hydroxytryptamine receptor 2A (Rattus norvegicus), sequence (P14842 whole entry): as above
For orientation: Calcium assays in cells follow changes in intracellular calcium, usually with a dye or a luminescent sensor.

Assay [3] concerns the target T1, 5-hydroxytryptamine receptor 2A. The assay is described as §1. The format is functional, cell-based. The gist of the method: as §2
Assay [4] has as its target 5-hydroxytryptamine receptor 2A (Rattus norvegicus) (UniProt P14842). The assay can be described thus: Agonist activity at 5HT2A receptor in rat A7r5 cells assessed as intracellular calcium mobilization. The format is functional, cell-based. The method, boiled down: as §2
Assay [5] deals with 5-hydroxytryptamine receptor 2B (Rattus norvegicus, UniProt P30994). The assay can be described thus: Agonist activity at 5HT2B receptor in rat stomach fundus assessed as […] relative to 5HT. In kind it is functional. The method, boiled down: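 Functional 5-HT2B response measured in isolated rat stomach fundus tissue, run by a contract lab. Emax given relative to 5-HT. Means of at least three experiments.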
5-hydroxytryptamine receptor 2B, sequence (P30994 whole entry): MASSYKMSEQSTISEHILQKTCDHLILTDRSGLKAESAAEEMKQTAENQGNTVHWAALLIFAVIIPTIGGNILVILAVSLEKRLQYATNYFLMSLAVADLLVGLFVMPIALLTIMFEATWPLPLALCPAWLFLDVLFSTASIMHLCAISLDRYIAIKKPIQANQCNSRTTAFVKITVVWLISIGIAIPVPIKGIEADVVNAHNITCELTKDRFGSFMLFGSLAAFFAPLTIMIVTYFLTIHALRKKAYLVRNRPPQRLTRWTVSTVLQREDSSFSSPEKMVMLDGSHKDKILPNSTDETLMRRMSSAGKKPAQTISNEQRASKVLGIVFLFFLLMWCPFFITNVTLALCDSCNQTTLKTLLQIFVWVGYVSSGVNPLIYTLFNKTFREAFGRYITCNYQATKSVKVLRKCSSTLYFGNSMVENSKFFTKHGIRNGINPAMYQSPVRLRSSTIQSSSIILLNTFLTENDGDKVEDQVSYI

Assay [6] concerns the target T2, 5-hydroxytryptamine receptor 2C (Rattus norvegicus) (UniProt P08909).
T2 sequence (whole entry): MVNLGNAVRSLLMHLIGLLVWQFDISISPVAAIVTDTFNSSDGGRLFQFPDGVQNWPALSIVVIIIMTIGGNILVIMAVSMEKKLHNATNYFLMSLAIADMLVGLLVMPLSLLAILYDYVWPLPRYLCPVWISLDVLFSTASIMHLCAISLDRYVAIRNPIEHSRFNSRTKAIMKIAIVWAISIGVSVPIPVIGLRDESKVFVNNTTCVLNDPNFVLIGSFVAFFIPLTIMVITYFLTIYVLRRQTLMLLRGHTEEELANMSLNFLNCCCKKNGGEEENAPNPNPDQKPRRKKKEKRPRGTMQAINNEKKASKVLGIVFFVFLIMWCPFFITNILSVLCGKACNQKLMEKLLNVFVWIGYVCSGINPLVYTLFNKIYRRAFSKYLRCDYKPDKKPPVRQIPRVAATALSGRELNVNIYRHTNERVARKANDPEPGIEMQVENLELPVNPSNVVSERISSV
The assay can be described thus: Agonist activity at 5HT2C receptor expressed in […] cells assessed as intracellular calcium mobilization. The format is functional, cell-based. The method, boiled down:
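SR3T3 cells expressing recombinant rat 5-HT2C receptor; intracellular Ca2+ mobilization measured on FLIPR, as for the A7r5 assay. Emax taken relative to 5-HT. Values are means of at least three experiments.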

Assay [7] deals with T3, 5-hydroxytryptamine receptor 2C (Rattus norvegicus, UniProt P08909).
T3 sequence (P08909 whole entry): T2 sequence (whole entry)
The assay can be described thus: Agonist activity at 5HT2C receptor expressed in […] cells assessed as intracellular calcium mobilization relative to 5HT.

A further assay deals with Cynomolgus monkey. The assay can be described thus: Reduction of intra ocular pressure in cynomolgus monkey at 300 ug. The format is functional, organism-based, Macaca fascicularis, Eye. Further details: Activity: scale not given: the % may be the effect or the level left.

The structures appear in SMILES notation. Where only a bound is given, the exact number is not on record here.

In assay [1], `COC(=O)c1c2c(c(C[C@@H](C)N)c3c1OCC3)OCC2` had an IC50 of 14 nM. Moreover, in assay [2], the Emax came out at 48%. In addition, the concentration giving a half-maximal response (EC50) in assay [3] is 880 nM.

`CC(N)Cc1c2c(c(Br)c3c1OCC3)OCC2` (stereo not given) came in with an IC50 in assay [1] of 0.3 nM. Besides, the maximal effect (Emax) in assay [2] was 47%. Also, the EC50 in assay [3] was 13 nM.

Regarding `COCCOCc1c2c(c(C[C@@H](C)N)c3c1OCC3)OCC2`, the figures for the maximal effect (Emax) in assay [4] and in assay [6] were 50% and 93%, respectively. For the same molecule, in assay [1], the half-maximal inhibitory concentration (IC50) stood at 0.88 nM. The EC50 is 71 nM in assay [3], 5.8 nM in assay [5] and 8.6 nM in assay [7].

`Cc1noc(Cc2c3c(c(C[C@@H](C)N)c4c2OCC4)OCC3)n1`: the maximal effect (Emax) was found to be 33% in assay [4] and 69% in assay [6]. This molecule yielded an IC50 in assay [1] of 1.6 nM. Besides, the EC50 in assay [3] turned out to be 49.2 nM; in assay [5], 130 nM; in assay [7], 689 nM.

`C[C@@H](N)Cc1c2c(c(CO)c3c1OCC3)OCC2` returned an IC50 in assay [1] of 1 nM. In addition, in assay [2], the maximum response (Emax) was found to be 43%. Moreover, the 50% effective concentration (EC50) in assay [3] came to 175 nM.

Turning to `COc1cc(C[C@@H](C)N)c(OC)cc1I`, the Emax in assay [4] and in assay [2] was 33% each time. Further, in assay [1], the IC50 was 0.46 nM. In addition, the concentration for a half-maximal effect (EC50) stood at 2.72 nM in the assay on Cynomolgus monkey (Macaca fascicularis, Eye) and 17.8 nM in assay [3].

`C[C@@H](N)Cc1c2ccoc2c(CO)c2ccoc12` displayed a 50% inhibitory concentration (IC50) in assay [1] of 0.31 nM. The maximum response (Emax) in assay [2] was 38%. Further, the half-maximal effective concentration (EC50) in assay [3] was found to be 33 nM.

For the molecule `Cc1noc(CCc2c3c(c(C[C@@H](C)N)c4c2OCC4)OCC3)n1`, in assay [1], the IC50 was determined as 1 nM. The maximum response (Emax) in assay [2] amounted to 7%. Further, the EC50 in assay [3] is more than 10000 nM.

Molecule `COC(=O)CCc1c2c(c(C[C@@H](C)N)c3c1OCC3)OCC2` had an IC50 in assay [1] of 0.86 nM. Besides, in assay [2], the Emax was 40%. Further, the concentration for a half-maximal effect (EC50) in assay [3] came out at 26 nM.

For `C[C@@H](N)[C@H](O)c1c2c(c(Br)c3c1OCC3)OCC2`, the Emax stood at 96% in assay [4] and 100% in assay [6]. Further, the concentration for half-maximal inhibition (IC50) in assay [1] stood at 0.7 nM. Besides, in the assay on Cynomolgus monkey, the Activity worked out at 24%. Moreover, the values for the concentration giving a half-maximal response (EC50) in assay [3], in assay [5] and in assay [7] were 32.7 nM, 6.2 nM and 39 nM, respectively.

On to `C[C@@H](N)Cc1c2c(c(CCC(=O)O)c3c1OCC3)OCC2`, for which, in assay [1], the IC50 stood at 4700 nM. For the same molecule, in assay [2], the maximum response (Emax) was determined as 15%. For the same molecule, in assay [3], the EC50 is more than 1000 nM.

For the molecule `COCc1c2c(c(C[C@@H](C)N)c3c1OCC3)OCC2`, the maximal effect (Emax) was 54% in assay [4] and 99% in assay [6]. This molecule also had an IC50 in assay [1] of 0.28 nM. Also, the Activity in the assay with Cynomolgus monkey worked out at 36.8%. Moreover, the concentration for a half-maximal effect (EC50) in assay [3] stood at 12 nM; in assay [7] it was 12.6 nM.

Molecule `C[C@@H](N)[C@@H](O)c1c2c(c(Br)c3c1OCC3)OCC2` (racemic) displayed an IC50 in assay [1] of 2.6 nM. The maximum response (Emax) in assay [2] came to 56%. Further, in assay [3], the half-maximal effective concentration (EC50) is 87.8 nM.

For the molecule `COCc1c2ccoc2c(C[C@@H](C)N)c2ccoc12`, the concentration for half-maximal inhibition (IC50) in assay [1] worked out at 0.11 nM. Further, the maximal response (Emax) in assay [2] turned out to be 72%. Besides, the EC50 in assay [3] came out at 3.6 nM.

Regarding `Cc1noc(Cc2c3ccoc3c(C[C@@H](C)N)c3ccoc23)n1`, the figures for the Emax in assay [4] and in assay [6] were 60% and 95%, respectively. This molecule had an IC50 in assay [1] of 0.38 nM. The same molecule yielded an Activity with Cynomolgus monkey of 27%. The EC50 came to 16.9 nM in assay [3], 23 nM in assay [5] and 82 nM in assay [7].

With `Cc1noc(-c2c3c(c(C[C@@H](C)N)c4c2OCC4)OCC3)n1`, the IC50 in assay [1] was found to be 910 nM. Besides, the Emax in assay [2] came out at 27%. Also, in assay [3], the EC50 was 8190 nM.

As to `C[C@@H](N)Cc1c2c(c(CC(=O)O)c3c1OCC3)OCC2`, the IC50 in assay [1] was determined as 104 nM. Besides, in assay [2], the maximal response (Emax) stood at 45%. Also, in assay [3], the concentration for a half-maximal effect (EC50) was found to be 4970 nM.

As a reminder, the IC50 is the concentration that gives 50% inhibition. The Emax is the greatest response seen or fitted, relative to the assay's reference. As a reminder, the EC50 is the concentration needed to bring the measured effect to its halfway point.
